For test [1], the target named is Substance-P receptor (Cavia porcellus) (UniProt P30547). The test can be described thus: Antagonist activity at NK1 receptor in Hartley guinea pig isolated ileum assessed as inhibition of substance P-induced muscle contraction. Type of test: functional, tissue-based. In a few lines: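 Guinea pig ileum LMMP (male Hartley), 1 g tension, in oxygenated Krebs at 37 °C, with 1 μM naloxone present. Substance P dose–response curves were run with and without peptide. Responses were expressed as % of the maximal peak of the control substance P curve, and Ke was derived from these curves.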

The target of test [2] is T1, Delta-type opioid receptor (Homo sapiens, UniProt P41143). The test is described as follows: Agonist activity at human delta opioid receptor expressed in HN9.10 cells assessed by [35S]GTP-gamma-S binding assay. The format is functional, cell-based. In a few lines:
(§1)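 Membranes (10 μg) from transfected cells stably expressing hDOR or rMOR, in 1 mL of 50 mM HEPES pH 7.4 with 1 mM EDTA, 5 mM MgCl2, 30 μM GDP, 1 mM DTT, 100 mM NaCl, 0.1 mM PMSF, 0.1% BSA and 0.1 nM [35S]GTPγS. Peptide added at various concentrations in duplicate, 90 min at 30 °C, then filtration. Nonspecific binding defined with 10 μM GTPγS. Stimulation taken as % over basal; EC50 and Emax by nonlinear regression from two independent experiments.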

The target in test [3] is T1, Delta-type opioid receptor. The test is described as follows: Agonist activity at human delta opioid receptor expressed in HN9.10 cells assessed by [35S]GTP-gamma-S binding assay relative to control. The format is functional, cell-based. In a few lines:
as §1
On the technique in general: Binding of GTPγS marks nucleotide exchange on a G protein.

Test [4] deals with Mu-type opioid receptor (Rattus norvegicus) (UniProt P33535). The test is described as follows: Agonist activity at rat mu opioid receptor expressed in HN9.10 cells assessed by [35S]GTP-gamma-S binding assay relative to control. The format is functional, cell-based. In a few lines:
as §1

The target of test [5] is Substance-P receptor (Cavia porcellus) (UniProt P30547). The test can be described thus: Agonist activity at NK1 receptor in Hartley guinea pig isolated ileum assessed as muscle contraction relative to KCl. The arrangement: concentration or dose not given beside the values. The format is functional, tissue-based. In a few lines:
(§2)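 Guinea pig ileum LMMP (male Hartley) in oxygenated Krebs at 37 °C, 1 g tension, exposed to peptide at the tested antagonist concentration. Any contraction was expressed relative to the initial KCl-induced contraction of the same tissue. Testing stopped at […].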

Test [6] deals with Mu-type opioid receptor (Cavia porcellus, UniProt P97266). The test can be described thus: Agonist activity at mu opioid receptor in Hartley guinea pig ileum assessed as inhibition of electrically-stimulated muscle contraction. The format is functional, tissue-based. Summed up:
(§3)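 Isolated tissues, electrically stimulated at supramaximal voltage: guinea pig (male Hartley) ileum LMMP (1 g tension, Krebs, 0.1 Hz, 0.4 ms) and male ICR mouse vas deferens (0.5 g, Mg-free Krebs, 0.1 Hz, 2.0 ms), both at 37 °C.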

Test [7] in a line: Ratio of Ki for rat mu opioid receptor to Ki for human delta opioid receptor. In a few lines: (§4)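 Competition binding on crude membranes (50 μg) from cells stably expressing rMOR ([3H]DAMGO, 1.0 nM) or hDOR ([3H]DPDPE, 1.0 nM). Buffer was 50 mM Tris pH 7.4 with peptidase/protease inhibitors and 1 mg/mL BSA. Ten peptide concentrations were run in duplicate for 3 h at 25 °C, with 10 μM naloxone for nonspecific binding. Separation by filtration and scintillation counting; IC50 by nonlinear regression from two experiments; Ki by Cheng–Prusoff.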

Test [8] can be described thus: Ratio of EC50 for rat mu opioid receptor to EC50 for human delta opioid receptor by [35S]GTPgammaS binding assay. The format is functional. Summed up: as §1
The target in test [9] is Mu-type opioid receptor (Cavia porcellus) (UniProt P97266). The test is described as follows: Agonist activity at mu opioid receptor in Hartley guinea pig isolated ileum assessed as muscle contraction at 1 uM relative to KCl. Type of test: functional, tissue-based. In a few lines: as §2
Test [10] is described as follows: Ratio of IC50 for mu opioid receptor in GPI assay to IC50 for delta opioid receptor in MVD assay. Type of test: functional. Summed up: as §3
In test [11] the target is T2, Mu-type opioid receptor (Rattus norvegicus, UniProt P33535). The test can be described thus: Agonist activity at rat mu opioid receptor expressed in HN9.10 cells assessed by [35S]GTP-gamma-S binding assay. The format is functional, cell-based. Summed up: as §1
In test [12] the target is T2, Mu-type opioid receptor. The test is described as follows: Displacement of [3H]DAMGO from rat mu opioid receptor expressed in HN9.10 cells. The format is cell-based. In a few lines: as §4
On the technique in general: Loss of bound radioactivity is the signal in a displacement assay; it reports binding, not function.

Test [13] concerns the target T1, Delta-type opioid receptor. The test can be described thus: Displacement of [3H]DPDPE from human delta opioid receptor expressed in HN9.10 cells. Type of test: cell-based.

Square brackets hold non-standard residues; d marks the D form. Peptide text beside a SMILES is read from it. * marks the point of attachment. OBzl(3,5-(CF3)2) = FC(F)(F)c1cc(CO*)cc(C(F)(F)F)c1

Chain of Substance-P receptor (Cavia porcellus) (P30547 whole entry): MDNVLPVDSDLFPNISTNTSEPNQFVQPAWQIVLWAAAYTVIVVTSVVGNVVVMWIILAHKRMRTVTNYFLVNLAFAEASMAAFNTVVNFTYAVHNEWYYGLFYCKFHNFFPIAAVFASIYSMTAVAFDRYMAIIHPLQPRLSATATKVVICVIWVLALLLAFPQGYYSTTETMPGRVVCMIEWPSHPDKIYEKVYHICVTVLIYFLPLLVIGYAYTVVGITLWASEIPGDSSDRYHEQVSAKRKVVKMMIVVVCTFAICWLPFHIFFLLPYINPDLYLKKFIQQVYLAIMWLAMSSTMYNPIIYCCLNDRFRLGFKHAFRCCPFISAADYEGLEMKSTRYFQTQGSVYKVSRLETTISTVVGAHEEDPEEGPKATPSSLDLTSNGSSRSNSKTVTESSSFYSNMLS
T1 sequence (P41143 whole entry): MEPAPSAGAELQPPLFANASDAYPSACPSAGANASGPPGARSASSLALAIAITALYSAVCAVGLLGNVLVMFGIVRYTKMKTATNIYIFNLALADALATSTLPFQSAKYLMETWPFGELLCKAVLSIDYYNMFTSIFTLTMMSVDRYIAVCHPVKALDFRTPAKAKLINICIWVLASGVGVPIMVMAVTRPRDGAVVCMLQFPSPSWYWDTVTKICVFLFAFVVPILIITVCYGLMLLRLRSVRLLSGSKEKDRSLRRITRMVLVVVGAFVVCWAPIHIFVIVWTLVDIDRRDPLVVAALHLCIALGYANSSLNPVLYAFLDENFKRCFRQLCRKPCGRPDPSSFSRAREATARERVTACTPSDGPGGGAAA
Chain of Mu-type opioid receptor (Cavia porcellus, UniProt P97266) (P97266 whole entry): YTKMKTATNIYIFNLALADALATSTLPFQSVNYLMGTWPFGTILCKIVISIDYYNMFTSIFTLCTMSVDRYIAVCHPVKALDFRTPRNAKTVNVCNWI
Chain of Mu-type opioid receptor (Cavia porcellus) (P97266 whole entry): as above
Chain of Mu-type opioid receptor (Rattus norvegicus) (P33535 whole entry): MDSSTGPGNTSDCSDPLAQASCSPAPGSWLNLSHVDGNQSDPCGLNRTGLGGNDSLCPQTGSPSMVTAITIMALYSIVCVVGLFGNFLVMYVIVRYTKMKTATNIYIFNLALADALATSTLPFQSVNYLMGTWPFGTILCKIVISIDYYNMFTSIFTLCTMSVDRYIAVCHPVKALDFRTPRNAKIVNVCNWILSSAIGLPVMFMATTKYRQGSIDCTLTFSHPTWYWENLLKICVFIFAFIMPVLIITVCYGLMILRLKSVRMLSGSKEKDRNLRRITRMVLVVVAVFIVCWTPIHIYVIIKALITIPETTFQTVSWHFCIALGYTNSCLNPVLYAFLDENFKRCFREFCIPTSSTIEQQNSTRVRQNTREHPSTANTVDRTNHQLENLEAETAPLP
T2 sequence (P33535 whole entry): as above

Take `CC(=O)N[C@@H](Cc1c[nH]c2ccccc12)C(=O)OCc1cc(C(F)(F)F)cc(C(F)(F)F)c1`: the Ke in test [1] stood at 250 nM.

On to `CSCC[C@H](NC(=O)[C@H](Cc1ccccc1)NC(=O)CNC(=O)[C@@H](C)NC(=O)[C@@H](N)Cc1ccc(O)cc1)C(=O)N1CCC[C@H]1C(=O)N[C@@H](CC(C)C)C(=O)N[C@@H](Cc1c[nH]c2ccccc12)C(=O)OCc1cc(C(F)(F)F)cc(C(F)(F)F)c1`, for which the concentration giving a half-maximal response (EC50) – broadly, the concentration at which the effect is half-maximal – in test [2] is 2.9 nM. Also, the Emax – broadly, the greatest response seen or fitted, relative to the assay's reference – in [3] was determined as 45%; in test [4], 42%. In test [1], the Ke was found to be 25 nM. For the same compound, in [5], the Activity amounted to 0%. The IC50 (as a rule, the concentration needed to halve the response being measured) at Mu-type opioid receptor [6] turned out to be 360 nM.

On to `CC(C)C[C@H](NC(=O)[C@@H]1CCCN1C(=O)[C@@H](Cc1ccccc1)NC(=O)[C@H](Cc1ccccc1)NC(=O)CNC(=O)[C@@H](C)NC(=O)[C@@H](N)Cc1ccc(O)cc1)C(=O)N[C@@H](Cc1c[nH]c2ccccc12)C(=O)OCc1cc(C(F)(F)F)cc(C(F)(F)F)c1`, for which the Ratio Ki in test [7] turned out to be 4.1. Moreover, the EC50 stood at 17 nM in test [2] and 350 nM on Mu-type opioid receptor [11]. In addition, in test [8], the Ratio EC50 came to 20. In addition, the Emax in test [3] amounted to 23%; in test [4] it was 24%. Besides, the Ke in [1] is 70 nM. For the same compound, the Activity came to 9% in [9] and 0% in test [5]. Besides, the Ratio IC50 in test [10] was over 2.4.

Take `CC(C)C[C@H](NC(=O)[C@@H]1CCCN1C(=O)[C@H](CC[S+](C)[O-])NC(=O)[C@H](Cc1ccccc1)NC(=O)CNC(=O)[C@@H](C)NC(=O)[C@@H](N)Cc1ccc(O)cc1)C(=O)N[C@@H](Cc1c[nH]c2ccccc12)C(=O)OCc1cc(C(F)(F)F)cc(C(F)(F)F)c1` (some centres undefined): the Emax in test [3] was 52%. Moreover, the Ke in [1] turned out to be 7.8 nM. In addition, at Mu-type opioid receptor [6], the IC50 worked out at 150 nM.

In the case of `CCCC[C@H](NC(=O)[C@H](Cc1ccccc1)NC(=O)CNC(=O)[C@@H](C)NC(=O)[C@@H](N)Cc1ccc(O)cc1)C(=O)N1CCC[C@H]1C(=O)N[C@@H](CC(C)C)C(=O)N[C@@H](Cc1c[nH]c2ccccc12)C(=O)OCc1cc(C(F)(F)F)cc(C(F)(F)F)c1`, in test [2], a half-maximal response (EC50) required 4 nM. Moreover, the Emax in test [3] turned out to be 130%. Moreover, the Ke in test [1] came out at 7.9 nM. The Activity in test [5] came out at 0%. Also, the concentration for half-maximal inhibition (IC50) at Mu-type opioid receptor [6] was determined as 370 nM.

In the case of `CC(C)C[C@H](NC(=O)[C@@H]1CCCN1C(=O)[C@H](CC(C)C)NC(=O)[C@H](Cc1ccccc1)NC(=O)CNC(=O)[C@@H](C)NC(=O)[C@@H](N)Cc1ccc(O)cc1)C(=O)N[C@@H](Cc1c[nH]c2ccccc12)C(=O)OCc1cc(C(F)(F)F)cc(C(F)(F)F)c1`, in test [7], the Ratio Ki is 4.7. For the same compound, the affinity at Mu-type opioid receptor [12], expressed as Ki, was 23 nM. Moreover, in [8], the Ratio EC50 amounted to 3.4. In addition, the Emax was determined as 43% in test [3] and 45% in [4]. For the same compound, the Ke in test [1] stood at 19 nM. Further, in test [10], the Ratio IC50 turned out to be 3.4. The same compound came in with an EC50 on Mu-type opioid receptor [11] of 33 nM. Moreover, the Activity in test [5] is 0%. Moreover, the IC50 on Mu-type opioid receptor [6] is 340 nM.

With `CC(C)C[C@H](NC(=O)[C@@H]1CCCN1C(=O)CNC(=O)[C@H](Cc1ccccc1)NC(=O)CNC(=O)[C@@H](C)NC(=O)[C@@H](N)Cc1ccc(O)cc1)C(=O)N[C@@H](Cc1c[nH]c2ccccc12)C(=O)OCc1cc(C(F)(F)F)cc(C(F)(F)F)c1` (H-Y[dA]GFGPLW-{OBzl(3,5-(CF3)2)}), the EC50 in test [2] was determined as 50 nM; on Mu-type opioid receptor [11] it was 42 nM. Further, the Emax in test [3] worked out at 34%; in test [4] it was 36%. Besides, the Ke in test [1] stood at 5.4 nM. Also, in [5], the Activity came to 0%. In addition, the IC50 at Mu-type opioid receptor [6] was 380 nM.

Turning to `CC(C)C[C@@H](NC(=O)[C@H](Cc1ccccc1)NC(=O)CNC(=O)[C@@H](C)NC(=O)[C@@H](N)Cc1ccc(O)cc1)C(=O)O` [DADLE], the IC50 on Mu-type opioid receptor [6] worked out at 24 nM.

As for `CC(C)C[C@H](NC(=O)[C@@H]1CCCN1C(=O)[C@H](Cc1ccccc1)NC(=O)[C@H](Cc1ccccc1)NC(=O)CNC(=O)[C@@H](C)NC(=O)[C@@H](N)Cc1ccc(O)cc1)C(=O)N[C@@H](Cc1c[nH]c2ccccc12)C(=O)OCc1cc(C(F)(F)F)cc(C(F)(F)F)c1`, the Ratio Ki in [7] was found to be 1.9. In addition, the EC50 in [2] came to 21 nM; on Mu-type opioid receptor [11] it was 59 nM. Also, the Ratio EC50 in test [8] was found to be 2.8. The Ki (as a rule, the dissociation constant of the complex between target and ligand, obtained from inhibition or displacement) in test [13] came out at 15 nM. Moreover, the Emax was 39% in test [3] and 36% in test [4]. For the same compound, the Ke in [1] was determined as 14 nM. In addition, the results for the Activity in [9] and in test [5] were 7% and 0%, respectively. Moreover, the Ratio IC50 in test [10] was over 1.

In [2], `CCCC[C@@H](C(=O)N1CCC[C@H]1C(=O)N[C@@H](CC(C)C)C(=O)N[C@@H](Cc1c[nH]c2ccccc12)C(=O)OCc1cc(C(F)(F)F)cc(C(F)(F)F)c1)N(C)C(=O)[C@H](Cc1ccccc1)NC(=O)CNC(=O)[C@@H](C)NC(=O)[C@@H](N)Cc1ccc(O)cc1` yielded an EC50 of 360 nM. The compound further gave an Emax in test [3] of 290%. In addition, the Ke in test [1] is 4.6 nM. Besides, the Activity was 12% in [9] and 2% in [5].

The values are drawn from ChEMBL document CHEMBL1143706, “Design, synthesis, and biological evaluation of novel bifunctional C-terminal-modified peptides for delta/mu opioid receptor agonists and neurokinin-1 receptor antagonists” (J Med Chem, 2007).
